Experimental data published in ChEMBL document CHEMBL4428136, “Cell Active Hydroxylactam Inhibitors of Human Lactate Dehydrogenase with Oral Bioavailability in Mice” (ACS Med Chem Lett, 2016).

Columns and labels:
[1] = Lipophilicity, log D of the compound at pH 7.4 by high throughput method; type: physicochemical; conditions: buffer
[2] = Apparent permeability across apical to basolateral side in MDCK cells; type: ADME, cell-based, Canis lupus familiaris; conditions: dog
[3] = Protein binding in CD-1 mouse plasma; type: ADME, cell-free; conditions: read-out: PPB (converted)
[4] = target: L-lactate dehydrogenase B chain (Homo sapiens, UniProt P07195); assay: Inhibition of human recombinant carboxy-terminal His-tagged LDHB by UV endpoint assay
[5] = AUC in CD-1 mouse at 50 mg/kg, po administered as suspension by LC-MS/MS analysis; type: ADME, organism-based; conditions: in vivo
[6] = Cmax in CD-1 mouse at 5 mg/kg, po administered as suspension by LC-MS/MS analysis; type: ADME, organism-based; parameters: dose 5 mg/kg, route oral; conditions: in vivo
[7] = Oral bioavailability in CD-1 mouse at 5 mg/kg; type: ADME, organism-based; conditions: in vivo
How it was run: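 Bioavailability was derived from paired intravenous and oral administration in mice, with the oral dose at 5 mg/kg.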

[8] = Cmax in CD-1 mouse at 100 mg/kg, po administered as suspension by LC-MS/MS analysis; type: ADME, organism-based; parameters: dose 100 mg/kg, route oral; conditions: in vivo
[9] = Cmax in CD-1 mouse at 1 mg/kg, iv administered as bolus by LC-MS/MS analysis; type: ADME, organism-based; parameters: dose 1 mg/kg, route intravenous; conditions: in vivo
[10] = AUC in CD-1 mouse at 1 mg/kg, iv administered as bolus by LC-MS/MS analysis; type: ADME, organism-based; conditions: in vivo
[11] = AUC in CD-1 mouse at 200 mg/kg, po administered as suspension by LC-MS/MS analysis; type: ADME, organism-based; conditions: in vivo
[12] = Cmax in CD-1 mouse at 200 mg/kg, po administered as suspension by LC-MS/MS analysis; type: ADME, organism-based; parameters: dose 200 mg/kg, route oral; conditions: in vivo
[13] = Plasma clearance in CD-1 mouse at 1 mg/kg, iv administered as bolus by LC-MS/MS analysis; type: ADME, organism-based
[14] = Half life in CD-1 mouse at 1 mg/kg, iv administered as bolus by LC-MS/MS analysis; type: ADME, organism-based; conditions: in vivo
[15] = AUC in CD-1 mouse at 5 mg/kg, po administered as suspension by LC-MS/MS analysis; type: ADME, organism-based; conditions: in vivo
[16] = AUC in CD-1 mouse at 100 mg/kg, po administered as suspension by LC-MS/MS analysis; type: ADME, organism-based; conditions: in vivo
[17] = Volume of distribution at steady state in CD-1 mouse at 1 mg/kg, iv administered as bolus by LC-MS/MS analysis; type: ADME, organism-based; conditions: in vivo, read-out: Vdss
[18] = Cmax in CD-1 mouse at 50 mg/kg, po administered as suspension by LC-MS/MS analysis; type: ADME, organism-based; parameters: dose 50 mg/kg, route oral; conditions: in vivo

L-lactate dehydrogenase B chain, sequence (P07195 whole entry): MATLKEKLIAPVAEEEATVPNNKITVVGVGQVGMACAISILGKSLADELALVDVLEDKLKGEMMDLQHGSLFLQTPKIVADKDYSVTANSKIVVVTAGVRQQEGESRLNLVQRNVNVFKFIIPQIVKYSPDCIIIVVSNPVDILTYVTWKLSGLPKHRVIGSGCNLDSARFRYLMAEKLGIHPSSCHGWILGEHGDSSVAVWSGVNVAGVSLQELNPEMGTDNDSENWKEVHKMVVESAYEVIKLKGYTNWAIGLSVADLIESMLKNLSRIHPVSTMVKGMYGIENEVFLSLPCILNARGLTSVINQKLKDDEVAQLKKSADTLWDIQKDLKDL

SMILES	logD [1]	Papp A→B [2] [×10⁻⁶ cm/s]	IC50 [4] [µM]	also measured
O=C1NC(c2ccsc2)(c2cccc(Nc3ccc(F)cc3)c2)CC(O)=C1Sc1ccccc1Cl (racemic)	2.4	1		fraction unbound [3]: < 0.001
N#Cc1ccc(C2(c3ccsc3)CC(O)=C(Sc3ccccc3Cl)C(=O)N2)cc1 (stereo not given)			1.1	
O=C1NC(c2ccsc2)(c2ccccn2)CC(O)=C1Sc1ccccc1Cl (stereo not given)			> 10	
O=C1NC(c2ccsc2)(c2cccc(NC3CCOCC3)c2)CC(O)=C1Sc1ccccc1Cl (racemic)	-0.3	0.5		
O=C1NC(c2ccsc2)(c2ccccc2F)CC(O)=C1Sc1ccccc1Cl (stereo not given)			1.8	
O=C1NC(c2ccccc2)(c2cscn2)CC(O)=C1Sc1ccccc1Cl (stereo not given)			2.3	
O=C1NC(c2ccc(N3CCOCC3=O)cc2)(c2ccsc2)CC(O)=C1Sc1ccccc1Cl (stereo not given)	0.4			
O=C1N[C@](c2ccc(N3CCOCC3)cc2)(c2ccsc2)CC(O)=C1Sc1ccccc1Cl	0.6	3.4		AUC [5]: 125 µM·h; Cmax [6]: 1.7 µM; fraction unbound [3]: 0.009; bioavailability [7]: 70%; Cmax [8]: 224 µM; Cmax [9]: 2.5 µM; AUC [10]: 1.5 µM·h; AUC [11]: 403 µM·h; Cmax [12]: 440 µM; clearance [13]: 21.1 mL/min/kg; half-life [14]: 1 h; AUC [15]: 5.1 µM·h; AUC [16]: 250 µM·h; Vd [17]: 1.4 L/kg; Cmax [18]: 60.7 µM
O=C1NC(c2ccccc2)(c2ccccc2)CC(O)=C1Sc1ccccc1Cl	1.4	9.4	2.2	fraction unbound [3]: 0.007
COC1CCN(c2ccc(C3(c4ccsc4)CC(O)=C(Sc4ccccc4Cl)C(=O)N3)cc2)CC1 (racemic)	1.2			
O=C1NC(c2ccccc2)(c2ccsc2)CC(O)=C1Sc1ccccc1Cl (stereo not given)	0.8	7.4		

The next lines start with results.

logD [1]	Papp A→B [2] [×10⁻⁶ cm/s]	IC50 [4] [µM]	SMILES	also measured
0.7			O=C1NC(c2ccc(N3CCC4(CC3)COC4)cc2)(c2ccsc2)CC(O)=C1Sc1ccccc1Cl (stereo not given)	
3.5			O=C1NC(c2ccc(C3CCCCC3)cc2)(c2ccsc2)CC(O)=C1Sc1ccccc1Cl (racemic)	
		0.21	COc1ccc(C2(c3ccsc3)CC(O)=C(Sc3ccccc3Cl)C(=O)N2)cc1 (stereo not given)	
1.3	6		CC1CN(c2ccc(C3(c4ccsc4)CC(O)=C(Sc4ccccc4Cl)C(=O)N3)cc2)CC(C)O1 (stereo not given)	fraction unbound [3]: < 0.001
0.8			N#CC1CCN(c2ccc(C3(c4ccsc4)CC(O)=C(Sc4ccccc4Cl)C(=O)N3)cc2)CC1 (stereo not given)	
1.3			CC1(C)CN(c2ccc(C3(c4ccsc4)CC(O)=C(Sc4ccccc4Cl)C(=O)N3)cc2)CCO1 (stereo not given)	
2.1	1.7		O=C1NC(c2ccc(N3CCCCC3)cc2)(c2ccsc2)CC(O)=C1Sc1ccccc1Cl (racemic)	fraction unbound [3]: < 0.001
